Source: ChEMBL document CHEMBL3102839, “Growth inhibitory activity for cancer cell lines of lapachol and its natural and semi-synthetic derivatives” (Bioorg Med Chem Lett, 2014)

Tests used:
[1] = tested on: SK-MEL-28; assay: Growth inhibition of human SK-MEL-28 cells by MTT assay; type: functional, cell-based
How it was run: (§1)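 In vitro MTT colorimetric read-out of growth inhibition. Each compound was run across a six-line human cancer panel chosen for differing resistance to pro-apoptotic stimuli. IC50 was taken as the growth inhibitory concentration. No reference drug was included.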

[2] = Growth inhibition of human Hs683 cells by MTT assay; type: functional, cell-based; conditions: Hs 683; how it was run: as §1
[3] = tested on: PC-3; assay: Growth inhibition of human PC3 cells by MTT assay; type: functional, cell-based; how it was run: as §1
[4] = tested on: LoVo; assay: Growth inhibition of human LoVo cells by MTT assay; type: functional, cell-based; how it was run: as §1
[5] = tested on: A549; assay: Growth inhibition of human A549 cells by MTT assay; type: functional, cell-based; how it was run: as §1
[6] = Growth inhibition of human U373 cells by MTT assay; type: functional, cell-based, U-373MG ATCC; conditions: U373 MG; how it was run: as §1
[7] = tested on: LNCaP; assay: Growth inhibition of human LNCAP cells; type: functional; conditions: read-out: ED50 (the source's name)
[8] = tested on: KB; assay: Growth inhibition of human KB cells; type: functional; conditions: read-out: ED50 (the source's name)
[9] = tested on: Lu1; assay: Growth inhibition of human Lu1 cells; type: functional; conditions: read-out: ED50 (the source's name)
[10] = Growth inhibition of hTERT expressing human RPE1 cells; type: functional, TERT-RPE1; conditions: RPE-1, read-out: ED50 (the source's name)
[11] = tested on: Col2; assay: Growth inhibition of human Col2 cells; type: functional; conditions: read-out: ED50 (the source's name)
[12] = Chemical stability of the compound in cell culture medium assessed as compound recovery after 72 hrs; type: physicochemical; conditions: read-out: Drug recovery

Compound | IC50 [1] | IC50 [2] | IC50 [3] | IC50 [4] | IC50 [5] | IC50 [6] | EC50 [7] | EC50 [8] | EC50 [9] | EC50 [10] | EC50 [11] | remaining at 72 h [12]
CC(C)=CCC1=C(O)C(=O)c2ccccc2C1=O [LAPACHOL] | 8 µM | 11 µM | 4 µM | 9 µM | 8 µM | 8 µM | – | – | – | – | – | –
C=CCOC1=C(CC=C(C)C)C(=O)c2ccccc2C1=O | 23 µM | 28 µM | 28 µM | 22 µM | 26 µM | 75 µM | – | – | – | – | – | –
CC(C)=CCC1=C(Cl)C(=O)c2ccccc2C1=O | 31 µM | 33 µM | 27 µM | 25 µM | 34 µM | 26 µM | 12.2 µM | 12.2 µM | 12.2 µM | 12.2 µM | 12.2 µM | –
CCCCCCCC/C=C\CCCCCCCC(=O)OC1=C(CC=C(C)C)C(=O)c2ccccc2C1=O | 73 µM | 85 µM | 65 µM | 57 µM | 59 µM | 84 µM | – | – | – | – | – | > 95%
CCCCCCCCCCCCCCCCCC(=O)OC1=C(CC=C(C)C)C(=O)c2ccccc2C1=O | > 100 µM | > 100 µM | > 100 µM | > 100 µM | > 100 µM | > 100 µM | – | – | – | – | – | > 95%
CCCCCCCCCCCC(=O)OC1=C(CC=C(C)C)C(=O)c2ccccc2C1=O | 18 µM | 18 µM | 27 µM | 27 µM | 35 µM | 31 µM | – | – | – | – | – | > 95%
CC(=O)OC1=C(CC=C(C)C)C(=O)c2ccccc2C1=O | 13 µM | 31 µM | 4 µM | 8 µM | 5 µM | 30 µM | – | – | – | – | – | > 95%
CCOC1=C(CC=C(C)C)C(=O)c2ccccc2C1=O | > 100 µM | > 100 µM | > 100 µM | > 100 µM | > 100 µM | > 100 µM | – | – | – | – | – | –
O=C1C(O)=C(Cc2ccccc2)C(=O)c2ccccc21 | > 100 µM | > 100 µM | 91 µM | 42 µM | > 100 µM | > 100 µM | – | – | – | – | – | –
O=C1C(O)=C(/C=C/c2ccccc2)C(=O)c2ccccc21 | > 100 µM | 42 µM | > 100 µM | 82 µM | > 100 µM | > 100 µM | – | – | – | – | – | –
O=C1C=C(O)C(=O)c2ccccc21 [LAWSONE] | > 100 µM | 31 µM | > 100 µM | > 100 µM | 58 µM | > 100 µM | – | – | – | – | – | –
COC1=C(CC=C(C)C)C(=O)c2ccccc2C1=O | 27 µM | 36 µM | 42 µM | 57 µM | 36 µM | 78 µM | – | – | – | – | – | –
CCCOC1=C(CC=C(C)C)C(=O)c2ccccc2C1=O | > 100 µM | > 100 µM | > 100 µM | > 100 µM | > 100 µM | > 100 µM | – | – | – | – | – | –
CC(C)=CCC/C(C)=C/CC1=C(O)C(=O)c2ccccc2C1=O | 28 µM | 11 µM | 12 µM | 7 µM | 12 µM | 48 µM | – | – | – | – | – | –
CCCCCCCCCCCCCC(=O)OC1=C(CC=C(C)C)C(=O)c2ccccc2C1=O | 50 µM | 89 µM | 43 µM | 50 µM | 49 µM | > 100 µM | – | – | – | – | – | > 95%
CC(C)=CCOC1=C(CC=C(C)C)C(=O)c2ccccc2C1=O | 29 µM | 41 µM | 38 µM | 32 µM | 33 µM | > 100 µM | – | – | – | – | – | –
CCCCCCCCCCCCCCCC(=O)OC1=C(CC=C(C)C)C(=O)c2ccccc2C1=O | 33 µM | 48 µM | 35 µM | 29 µM | 38 µM | 54 µM | – | – | – | – | – | > 95%
